The results in this text go back to ChEMBL document CHEMBL4373711, “Development of 3,5-Dinitrophenyl-Containing 1,2,4-Triazoles and Their Trifluoromethyl Analogues as Highly Efficient Antitubercular Agents Inhibiting Decaprenylphosphoryl-β-d-ribofuranose 2'-Oxidase” (J Med Chem, 2019).

Assay [1] concerns Mycobacterium tuberculosis. Put plainly: Antimycobacterial activity against multi-drug resistant Mycobacterium tuberculosis Praha 4 after 14 days. The following applies: Praha 4, 336 h.
Assay [2] concerns Mycobacterium tuberculosis. Put plainly: Antimycobacterial activity against multi-drug resistant Mycobacterium tuberculosis Praha 4 after 21 days. Type of assay: functional. The note with it: Praha 4, 504 h. The method, boiled down:
(§1)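 M. tuberculosis strains (H37Rv and clinical MDR/XDR isolates) tested by microdilution in Šula's semisynthetic medium. Compounds were dissolved in DMSO and tested at 32 to 0.03 µM in twofold steps. Inoculum was a 1.0 McFarland suspension diluted 10-3. Plates were incubated at 37 °C and read at 14 and 21 days.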

Assay [3] relates to Mycobacterium tuberculosis. Put plainly: Antimycobacterial activity against multi-drug resistant Mycobacterium tuberculosis 8666/2010 after 14 days. It is filed as functional. The note with it: 8666/2010, 336 h. The method, boiled down:
as §1

In assay [4] the test system is Mycobacterium tuberculosis. Kind of assay: Antimycobacterial activity against multi-drug resistant Mycobacterium tuberculosis Praha 1 after 21 days. The following applies: Praha 1, 504 h. Type of assay: functional. The method, boiled down: as §1
Assay [5] relates to Mycobacterium tuberculosis. Put plainly: Antimycobacterial activity against multi-drug resistant Mycobacterium tuberculosis Praha 1 after 14 days. The note with it: Praha 1, 336 h. Type of assay: functional. Put shortly: as §1
Assay [6] concerns Mycobacterium tuberculosis. Put plainly: Antimycobacterial activity against multi-drug resistant Mycobacterium tuberculosis 9449/2007 after 21 days. It is filed as functional. The following applies: 9449/2007, 504 h. The method, boiled down:
as §1

In assay [7] the test system is Mycobacterium tuberculosis. Put plainly: Antimycobacterial activity against multi-drug resistant Mycobacterium tuberculosis 7357/1998 after 14 days. Type of assay: functional. The following applies: 7357/1998, 336 h. The method, boiled down:
as §1

Assay [8] concerns Mycobacterium tuberculosis. Put plainly: Antimycobacterial activity against multi-drug resistant Mycobacterium tuberculosis 8666/2010 after 21 days. Type of assay: functional. The following applies: 8666/2010, 504 h. The method, boiled down:
as §1

The test system of assay [9] is Mycobacterium tuberculosis. Kind of assay: microbe, parasite or virus in culture. The note with it: 234/2005, 336 h.
Assay [10] deals with Mycobacterium tuberculosis. Put plainly: Antimycobacterial activity against multi-drug resistant Mycobacterium tuberculosis 7357/1998 after 21 days. It is filed as functional. The note with it: 7357/1998, 504 h. Put shortly: as §1
Assay [11] has as its system Mycobacterium tuberculosis. Put plainly: Antimycobacterial activity against multi-drug resistant Mycobacterium tuberculosis 234/2005 after 21 days. Type of assay: functional. The note with it: 234/2005, 504 h. Put shortly:
as §1

For assay [12], the system named is Mycobacterium tuberculosis. Put plainly: Antimycobacterial activity against multi-drug resistant Mycobacterium tuberculosis 9449/2007 after 14 days. It is filed as functional. The following applies: 9449/2007, 336 h. Put shortly:
as §1

Converted amounts (≈) assume the structure as drawn.

With `Cn1c(SCc2ccc(Cl)cc2)nnc1-c1cc([N+](=O)[O-])cc([N+](=O)[O-])c1`, the MIC99 in [1] is 0.06 µM (≈ 0.0243 µg/mL); in assay [2], 0.125 µM (≈ 0.0507 µg/mL); in assay [3], 0.125 µM (≈ 0.0507 µg/mL); in assay [4] it was 0.125 µM (≈ 0.0507 µg/mL); in assay [5] it was 0.125 µM (≈ 0.0507 µg/mL); in assay [6] it was 0.125 µM (≈ 0.0507 µg/mL). Besides, the MIC99 in assay [7], in [8], in assay [9], in assay [10], in assay [11] and in [12] was 0.125 µM (≈ 0.0507 µg/mL) each time.
As to `COc1ccc(Cn2c(SCc3cc([N+](=O)[O-])cc([N+](=O)[O-])c3)nnc2-c2ccccc2)cc1`, the MIC99 stood at 2 µM (≈ 0.955 µg/mL) in [1]; 4 µM (≈ 1.91 µg/mL) in assay [2]; 2 µM (≈ 0.955 µg/mL) in assay [3]; 4 µM (≈ 1.91 µg/mL) in [4]; 2 µM (≈ 0.955 µg/mL) in assay [5]; 2 µM (≈ 0.955 µg/mL) in assay [6]. Moreover, the MIC99 in [7] was determined as 2 µM (≈ 0.955 µg/mL); in [8] it was 2 µM (≈ 0.955 µg/mL); in assay [9], 2 µM (≈ 0.955 µg/mL); in [10], 2 µM (≈ 0.955 µg/mL); in assay [11] it was 4 µM (≈ 1.91 µg/mL); in assay [12], 4 µM (≈ 1.91 µg/mL).
`CCCCCCCCSc1nnc(-c2cc([N+](=O)[O-])cc([N+](=O)[O-])c2)n1Cc1ccccc1`: the MIC99 in assay [1] came out at 0.125 µM (≈ 0.0587 µg/mL); in assay [2], 0.25 µM (≈ 0.117 µg/mL); in assay [3], 0.125 µM (≈ 0.0587 µg/mL); in [4] it was 0.25 µM (≈ 0.117 µg/mL); in [5], 0.125 µM (≈ 0.0587 µg/mL); in assay [6], 0.125 µM (≈ 0.0587 µg/mL). Moreover, the MIC99 in [7] came out at 0.25 µM (≈ 0.117 µg/mL); in assay [8], 0.25 µM (≈ 0.117 µg/mL); in assay [9], 0.125 µM (≈ 0.0587 µg/mL); in [10], 0.125 µM (≈ 0.0587 µg/mL); in [11] it was 0.25 µM (≈ 0.117 µg/mL); in assay [12], 0.25 µM (≈ 0.117 µg/mL).
Turning to `O=[N+]([O-])c1cc(-c2nnc(SCc3ccc(Cl)cc3)n2Cc2ccccc2)cc([N+](=O)[O-])c1`, the MIC99 in assay [1] was 0.125 µM (≈ 0.0602 µg/mL); in assay [2] it was 0.25 µM (≈ 0.12 µg/mL); in [3], 0.125 µM (≈ 0.0602 µg/mL); in assay [4], 0.25 µM (≈ 0.12 µg/mL); in [5], 0.125 µM (≈ 0.0602 µg/mL); in [6], 0.125 µM (≈ 0.0602 µg/mL). In addition, the MIC99 in assay [7] was 0.25 µM (≈ 0.12 µg/mL); in [8] it was 0.25 µM (≈ 0.12 µg/mL); in assay [9] it was 0.125 µM (≈ 0.0602 µg/mL); in assay [10], 0.125 µM (≈ 0.0602 µg/mL); in assay [11], 0.25 µM (≈ 0.12 µg/mL); in assay [12] it was 0.25 µM (≈ 0.12 µg/mL).
